Experimental data gathered from unrelated publications.
Compare with care: the assays were run in different laboratories.
Mode: inhibitor
USP51: Ubiquitin carboxyl-terminal hydrolase 51 (USP51, Homo sapiens, UniProt Q70EK9)
DRD3: D(3) dopamine receptor (DRD3, Homo sapiens, UniProt P35462)
CA12: Carbonic anhydrase 12 (CA12, Homo sapiens, UniProt O43570)

SMILES	target	read-out	method	cell line	tested at	inhibition [%]
Nc1ncnc2c1ncn2[C@@H]1O[C@H](CO)[C@@H](O)[C@H]1O	USP51	enzyme activity	–	–	5 µM	24
COc1cc(C(C)=O)ccc1OCC(O)CN1CCN(c2cc(Cl)ccc2C)CC1 (stereo not drawn)	DRD3	enzyme activity	–	–	10 µM	35.9
O=C(O)CC(O)C(=O)O (stereo not drawn)	USP51	enzyme activity	–	–	5 µM	31
O=C1C2CCCN2C(=O)N1CCCCN1CCN(c2cccc(C(F)(F)F)c2)CC1 (stereo not drawn)	DRD3	enzyme activity	–	–	10 µM	42.5
CC(C)Oc1ccc2c(=O)c(-c3ccccc3)coc2c1	USP51	enzyme activity	–	–	5 µM	43
CCOC(=O)C1CSc2[nH]c(=O)sc2C1c1cn(-c2ccccc2)nc1-c1ccc(C)cc1 (stereo not drawn)	CA12	enzyme activity	absorbance	–	1 µM	52.9
Cc1ccccc1N1CCN(CC(O)COc2ccc(C(=O)c3ccccc3)cc2)CC1 (stereo not drawn)	DRD3	enzyme activity	–	–	10 µM	53.1
CCOC(=O)C1CSc2[nH]c(=O)sc2C1c1cn(-c2ccccc2)nc1-c1ccc(Cl)cc1 (stereo not drawn)	CA12	enzyme activity	absorbance	–	1 µM	73.2
CC[C@H]1CN2CCc3cc(OC)c(OC)cc3[C@@H]2C[C@@H]1C[C@H]1NCCc2cc(OC)c(OC)cc21	USP51	enzyme activity	–	–	5 µM	20
CCOC(=O)C1CSc2[nH]c(=O)sc2C1c1cn(-c2ccccc2)nc1-c1ccc(Br)cc1 (stereo not drawn)	CA12	enzyme activity	absorbance	–	10 µM	81
COc1ccccc1N1CCN(CC(O)Cn2cnc3c2c(=O)n(C)c(=O)n3C)CC1 (stereo not drawn)	DRD3	enzyme activity	–	–	10 µM	-20.3
CN1C(=O)/C(=C2/C(=O)Nc3ccccc32)c2ccccc21	USP51	enzyme activity	–	–	5 µM	48
Clc1ccc(C(c2ccc(Cl)cc2)c2nnnn2CCCN2CCC(CCCc3ccccc3)CC2)cc1	Sodium-dependent dopamine transporter (SLC6A3, Homo sapiens, UniProt Q01959)	transporter uptake	–	HEK293	1 µM	19.8
O=C1NC(=S)C(=Cc2cn(-c3ccccc3)nc2-c2ccc(Br)cc2)S1	CA12	enzyme activity	absorbance	–	10 µM	49.8
OC(CNCc1cccc(Oc2nnnn2-c2ccccc2)c1)c1ccccc1 (stereo not drawn)	DRD3	enzyme activity	–	–	10 µM	29.3
